Active and inactive are the calls of the source. The rule behind the calls is not given here.
Columns and labels:
[1] = tested on: HepG2; test: Cytotoxicity against human HepG2 cells assessed as reduction in cell viability at <=10 uM by MTT assay; type: cell-based
[2] = AUC (0 to infinity) in BTBR mouse at 6 mg/kg, ip administered as single dose by LC-MS/MS analysis; type: ADME, organism-based; set-up: time infinity, route intraperitoneal, dose 6 mg/kg; conditions: in vivo
Method in brief: (§1)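 Mice given a single intraperitoneal dose of 6 mg/kg. Formulation: DMSO (10 %) and Tween 80 (10 %) in PBS (80 %). Plasma samples collected and analysed by LC-MS/MS. AUC is total exposure after the single dose, Cmax is maximum plasma concentration, and T1/2 is half-life.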

[3] = Half life in BTBR mouse at 6 mg/kg, ip administered as single dose by LC-MS/MS analysis; type: ADME, organism-based; conditions: in vivo; method in brief: as §1
[4] = Intrinsic clearance in rat liver microsomes measured after 60 mins in presence of NADPH by LC-MS/MS analysis; type: ADME, Microsome; conditions: for Intrinsic clearance in rat liver microsomes: 1 h
[5] = Half life in rat liver microsomes measured after 60 mins in presence of NADPH by LC-MS/MS analysis; type: ADME, Microsome; conditions: 1 h
[6] = target: T1, Proprotein convertase subtilisin/kexin type 9 (Homo sapiens, UniProt Q8NBP7); test: Modulation of PCSK9 in human HepG2 cells assessed as reduction in PCSK9 expression at 1 uM incubated for 24 hrs prior to compound washout followed by compound addition and measured after 24 hrs by ELISA; type: cell-based; set-up: scale not given: the % may be the effect or the level left; conditions: filed as modulator, time 48.0 hrs
T1 sequence (Q8NBP7 31-152 limits assumed): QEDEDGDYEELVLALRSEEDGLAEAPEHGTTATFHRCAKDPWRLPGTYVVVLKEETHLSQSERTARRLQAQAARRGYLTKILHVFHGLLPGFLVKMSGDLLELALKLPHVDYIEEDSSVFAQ
T1 sequence (Q8NBP7 153-692 limits assumed): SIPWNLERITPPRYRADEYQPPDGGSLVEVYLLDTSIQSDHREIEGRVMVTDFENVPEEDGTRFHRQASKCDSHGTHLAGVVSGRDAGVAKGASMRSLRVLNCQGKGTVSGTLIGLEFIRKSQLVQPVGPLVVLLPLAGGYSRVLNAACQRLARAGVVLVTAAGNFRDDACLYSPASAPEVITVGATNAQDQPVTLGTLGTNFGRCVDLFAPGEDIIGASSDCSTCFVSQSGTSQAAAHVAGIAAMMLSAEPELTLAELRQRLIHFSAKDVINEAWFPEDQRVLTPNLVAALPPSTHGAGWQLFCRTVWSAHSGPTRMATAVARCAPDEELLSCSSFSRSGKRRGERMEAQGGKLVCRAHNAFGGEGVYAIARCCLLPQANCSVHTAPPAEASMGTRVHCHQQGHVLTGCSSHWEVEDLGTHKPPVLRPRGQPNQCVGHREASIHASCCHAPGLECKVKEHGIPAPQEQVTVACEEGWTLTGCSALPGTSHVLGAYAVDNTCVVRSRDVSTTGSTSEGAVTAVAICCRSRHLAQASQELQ
Method in brief: (§2)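 HepG2 cells grown to 90% confluence and plated at 1X105 cells/well, then left to settle overnight. Medium replaced with dose medium containing compound or DMSO vehicle for 24 h, refreshed with the same medium, then incubated 24 h more. Medium collected after centrifugation. PCSK9 measured by sandwich ELISA with TMB read-out at 450 nm. Values normalized to vehicle, mean of n = 3.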

[7] = Half life in mouse liver microsomes measured after 60 mins in presence of NADPH by LC-MS/MS analysis; type: ADME, Microsome; conditions: 1 h
[8] = Cmax in BTBR mouse at 6 mg/kg, ip administered as single dose by LC-MS/MS analysis; type: ADME, organism-based; set-up: route intraperitoneal, dose 6 mg/kg; conditions: in vivo; method in brief: as §1
[9] = Intrinsic clearance in mouse liver microsomes measured after 60 mins in presence of NADPH by LC-MS/MS analysis; type: ADME, Microsome; conditions: for microsomal intrinsic clearance: microsomes, 1 h
[10] = Half life in human liver microsomes measured after 60 mins in presence of NADPH by LC-MS/MS analysis; type: ADME, Microsome; conditions: 1 h
[11] = Intrinsic clearance in human liver microsomes measured after 60 mins in presence of NADPH by LC-MS/MS analysis; type: ADME, Microsome; conditions: 1 h
[12] = target: T1, Proprotein convertase subtilisin/kexin type 9; test: Modulation of PCSK9 in human HepG2 cells assessed as reduction in PCSK9 expression incubated for 24 hrs prior to compound washout followed by compound addition and measured after 24 hrs by ELISA; type: cell-based; method in brief: as §2
[13] = target: T1, Proprotein convertase subtilisin/kexin type 9; test: Modulation of PCSK9 in human HepG2 cells assessed as reduction in PCSK9 expression at 100 nM incubated for 24 hrs prior to compound washout followed by compound addition and measured after 24 hrs by ELISA; type: cell-based; set-up: scale not given: the % may be the effect or the level left; conditions: time 48.0 hrs; method in brief: as §2
[14] = target: T1, Proprotein convertase subtilisin/kexin type 9; test: Modulation of PCSK9 in human HepG2 cells assessed as reduction in PCSK9 expression at 10 nM incubated for 24 hrs prior to compound washout followed by compound addition and measured after 24 hrs by ELISA; type: cell-based; set-up: scale not given: the % may be the effect or the level left; conditions: time 48.0 hrs; method in brief: as §2
[15] = target: T1, Proprotein convertase subtilisin/kexin type 9; test: Modulation of PCSK9 in human HepG2 cells assessed as reduction in PCSK9 expression at 10 to 100 nM incubated for 24 hrs prior to compound washout followed by compound addition and measured after 24 hrs by ELISA; type: cell-based; conditions: filed as modulator, dose 10-100 nM, time 48.0 hrs
Method in brief: (§3)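 HepG2 cells grown to 90% confluence, plated at 1X105 cells/well and left overnight. Medium then replaced with compound- or vehicle (DMSO)-containing dose medium, refreshed at 24 h, collected after a further 24 h. Secreted PCSK9 measured by sandwich ELISA with TMB read-out at 450 nm. Values normalized to DMSO group, mean of n = 3 ± SD.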

[16] = target: T1, Proprotein convertase subtilisin/kexin type 9; test: Modulation of PCSK9 in human HepG2 cells assessed as reduction in PCSK9 expression at 1 to 10 uM incubated for 24 hrs prior to compound washout followed by compound addition and measured after 24 hrs by ELISA; type: cell-based; conditions: filed as modulator, dose 1-10 µM, time 48.0 hrs; method in brief: as §3
[17] = liver microsomes, read-out: CLH

In the case of O=C(c1nc2c(F)cccc2[nH]1)c1c[nH]c2c(F)cccc12, the Activity [1] is reported as “Non-Toxic”.
In the case of OCCn1c(Cc2c[nH]c3c(F)cccc23)nc2ccc(F)cc21, the Activity [1] is reported as “Non-Toxic”.
With O=C(c1cc2cc(F)ccc2[nH]1)c1c[nH]c2c(F)cccc12 the AUC(0-inf) [2] was 610 ng·h/mL, the half-life [3] was 78.6 min and the “Intrinsic clearance in rat liver microsomes” value [4] was 18.1 µL/min/mg. The t1/2 [5] was 76.9 min, the Activity [6] was “Active” and the Activity [1] was “Non-Toxic”. It also gave a t1/2 [7] of 40.1 min, a Cmax [8] of 323 ng/mL and a microsomal intrinsic clearance [9] of 34.6 µL/min/mg.
For Fc1ccc2nc(Cc3c[nH]c4c(F)cccc34)[nH]c2c1, the “Intrinsic clearance in rat liver microsomes” value [4] was 145.6 µL/min/mg, the t1/2 [5] was 9.5 min and the Activity [6] was “Active”. For the same molecule, the t1/2 [10] was 17.5 min, the Activity [1] was “Non-Toxic” and the t1/2 [7] was 7.1 min. It also gave a CLH [11] of 79.4 µL/min/mg, an EC50 [12] of 348 nM and a microsomal intrinsic clearance [9] of 194.9 µL/min/mg.
In the case of Cn1c(C(=O)c2c[nH]c3cccc(F)c23)nc2ccc(F)cc21, the Activity [1] is reported as “Non-Toxic”.
In the case of Fc1ccc2nc(Cc3c[nH]c4c(F)cccc34)n(Cc3ccccc3)c2c1, the Activity [1] is reported as “Non-Toxic”.
In the case of Fc1ccc2nc(Cc3c[nH]c4c(F)cccc34)n(CCc3ccccc3)c2c1, the Activity [1] is reported as “Non-Toxic”.
With Cn1c(C(=O)c2c[nH]c3c(F)cccc23)nc2cc(F)ccc21 the Activity [1] was “Non-Toxic”, the Activity [13] was 11.9% and the Activity [14] was 34.4%.
For O=C(c1nc2ccc(F)cc2[nH]1)c1c[nH]c2ccccc12, the Activity [1] was “Non-Toxic”.
In the case of Cn1c(C(=O)c2c[nH]c3cc(F)ccc23)nc2ccc(F)cc21, the Activity [1] is reported as “Non-Toxic”.
For Cn1c(C(=O)c2c[nH]c3c(F)cccc23)nc2cccc(F)c21, the Activity [15] was “Active” and the Activity [1] was “Non-Toxic”.
In the case of Cn1c(C(=O)c2c[nH]c3ccc(F)cc23)nc2ccc(F)cc21, the Activity [1] is reported as “Non-Toxic”.
With CC(C)Cn1c(Cc2c[nH]c3c(F)cccc23)nc2ccc(F)cc21 the Activity [1] was “Non-Toxic”.
With Cn1c(C(=O)c2c[nH]c3c(F)cccc23)nc2ccccc21 the Activity [15] was “Active” and the Activity [1] was “Non-Toxic”.
With CCCCn1cc(C(=O)c2nc3ccc(F)cc3n2C)c2cccc(F)c21 the Activity [1] was “Non-Toxic” and the EC50 [12] was 0.28 nM.
For Cn1c(Cc2c[nH]c3c(F)cccc23)nc2ccc(F)cc21, the Activity [1] was “Non-Toxic” and the Activity [16] was “Active”.
For Cn1c(C(=O)c2c[nH]c3c(F)cccc23)nc2c(F)cccc21, the Activity [15] was “Active” and the Activity [1] was “Non-Toxic”.
In the case of Cn1c(C(=O)c2c[nH]c3ccccc23)nc2ccc(F)cc21, the Activity [15] is reported as “Active” and the Activity [1] is reported as “Non-Toxic”.
With Cn1c(C(=O)c2cn(CCCN3CCOCC3)c3c(F)cccc23)nc2ccc(F)cc21 the Activity [1] was “Non-Toxic” and the EC50 [12] was 39.9 nM.
For O=C(c1nc2ccccc2[nH]1)c1c[nH]c2ccccc12, the “Intrinsic clearance in rat liver microsomes” value [4] was 33.1 µL/min/mg, the t1/2 [5] was 42.4 min and the Activity [1] was “Non-Toxic”. For the same molecule, the t1/2 [7] was 25.8 min and the microsomal intrinsic clearance [9] was 54.6 µL/min/mg.
For Cn1c(C(=O)c2cn(S(=O)(=O)CCN3CCOCC3)c3c(F)cccc23)nc2ccc(F)cc21, the Activity [1] was “Non-Toxic” and the EC50 [12] was 0.69 nM.
In the case of O=C(c1nc2ccc(F)cc2[nH]1)c1c[nH]c2c(F)cccc12, the AUC(0-inf) [2] is reported as 696 ng·h/mL, the half-life [3] is reported as 98.4 min and the “Intrinsic clearance in rat liver microsomes” value [4] is reported as 29.4 µL/min/mg. The t1/2 [5] was 47.8 min, the Activity [6] was 90% and the Activity [1] was “Non-Toxic”. For the same molecule, the t1/2 [7] was 30 min, the EC50 [12] was 2.46 nM and the Cmax [8] was 294 ng/mL. The microsomal intrinsic clearance [9] was 46.5 µL/min/mg.
In the case of Fc1ccc2[nH]c(Cc3c[nH]c4c(F)cccc34)cc2c1, the “Intrinsic clearance in rat liver microsomes” value [4] is reported as 60.7 µL/min/mg, the t1/2 [5] is reported as 23.2 min and the Activity [6] is reported as “Active”. The t1/2 [10] was 63.9 min, the t1/2 [7] was 16.5 min and the CLH [11] was 23 µL/min/mg. It also gave a microsomal intrinsic clearance [9] of 83.9 µL/min/mg.
For Cn1c(C(=O)c2c[nH]c3c(F)cccc23)nc2ccc(F)cc21, the microsomal CLint [4, 17] was 23 µL/min/mg, the Activity [1] was “Non-Toxic” and the Activity [13] was 12.5%. The Activity [14] was 35%, the EC50 [12] was 0.15 nM and the microsomal CLint [9, 17] was 41.7 µL/min/mg.
For CC(C)(C)Cn1c(Cc2c[nH]c3c(F)cccc23)nc2ccc(F)cc21, the Activity [1] was “Non-Toxic”.
With Cn1cc(C(=O)c2nc3ccc(F)cc3n2C)c2cccc(F)c21 the Activity [1] was “Non-Toxic” and the EC50 [12] was 1.21 nM.
With O=C(c1nc2ccccc2[nH]1)c1c[nH]c2c(F)cccc12 the Activity [1] was “Non-Toxic”.
With Cn1c(C(=O)c2cn(CCCCN3CCOCC3)c3c(F)cccc23)nc2ccc(F)cc21 the Activity [1] was “Non-Toxic” and the EC50 [12] was 88 nM.
With Cn1c(C(=O)c2cn(CCN3CCOCC3)c3c(F)cccc23)nc2ccc(F)cc21 the Activity [1] was “Non-Toxic” and the EC50 [12] was 11 nM.
With Cn1c(C(=O)c2cn(S(=O)(=O)CCN3CCNCC3)c3c(F)cccc23)nc2ccc(F)cc21 the Activity [1] was “Non-Toxic” and the EC50 [12] was 161 nM.
For Fc1ccc2nc(Cc3c[nH]c4c(F)cccc34)n(Cc3cccnc3)c2c1, the Activity [1] was “Non-Toxic”.
For Fc1ccc2nc(Cc3c[nH]c4c(F)cccc34)n(Cc3ccncc3)c2c1, the Activity [1] was “Non-Toxic”.
With [2H]C([2H])(c1nc2cc(F)ccc2[nH]1)c1c[nH]c2c(F)cccc12 the “Intrinsic clearance in rat liver microsomes” value [4] was 59.1 µL/min/mg, the t1/2 [5] was 23.5 min and the Activity [1] was “Non-Toxic”. For the same molecule, the t1/2 [7] was 16.3 min and the microsomal intrinsic clearance [9] was 85.2 µL/min/mg.

Reference: ChEMBL document CHEMBL4765433, “From methylene bridged diindole to carbonyl linked benzimidazoleindole: Development of potent and metabolically stable PCSK9 modulators” (Eur J Med Chem, 2020)
